Data published in article PMC6690187 (Cancer chemotherapy and pharmacology, 2012).

What was measured:
[1] = Stability of ML-970 in mouse plasma; assay type: in vitro ADME; details: for compound remaining intact: 4°C
How it was run: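 Mouse plasma was spiked with 1 or 10 μM test compound. Samples were held at 37°C in a water bath (sampled at 5, 10, 20, 30 and 60 min and at 2, 4 and 8 h), at 4°C (0.5–24 h) or at −80°C (1, 2 and 4 weeks). Each sample was extracted and measured by HPLC-UV at 308 nm. Remaining amount was expressed as % of the starting concentration versus time.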

[2] = tested on: mouse plasma proteins; experiment: Binding to mouse plasma proteins; assay type: in vitro ADME; details: 37°C 1 h
How it was run: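 Test compound added to mouse plasma at 0.1, 1.0 and 10 μM and held at 37°C for 1 h; methanol replaced plasma in controls. Samples were centrifuged through 30 kDa ultrafiltration units at 2,000×g until dry. Filtrate (free, F) and unfiltered solution (total, T) were each measured in triplicate by HPLC-UV at 308 nm. Filter-bound amount (X) was included: % bound = [(T–F–X)/T] × 100.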

[3] = S9 metabolism, mouse hepatic S9 fractions; assay type: in vitro ADME; details: mouse S9 1 mg/ml, 10 μM, within an hour of incubation, 37°C
[4] = S9 metabolism, rat hepatic S9 fractions; assay type: in vitro ADME; details: rat S9 1 mg/ml, 10 μM, within an hour of incubation, 37°C
[5] = S9 metabolism, human hepatic S9 fractions; assay type: in vitro ADME; details: human S9 1 mg/ml, 10 μM, within an hour of incubation, 37°C
[6] = Pharmacokinetic studies in nude mice; assay type: in vivo, female athymic nude mice; details: for intact compound in plasma / time to highest plasma concentration: solution formulation
How it was run: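 Female athymic nude mice (~25 g) received a solution formulation (PEG400/EtOH/Tween 80/D5W) at 20 mg/kg i.v., 50 mg/kg i.p. or 100 mg/kg p.o. Others received a suspension (0.05% Tween 80/saline) at 15 mg/kg i.p. or 100 mg/kg p.o. Heparinized retro-orbital blood was taken from 5 min to 24 h (i.v.) or 10 min to 48 h, with ≥3 samples per time point. Plasma was extracted with acetonitrile and measured by HPLC-UV.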

[7] = Pharmacokinetic and tissue distribution studies in CD-1 mice; assay type: in vivo, female CD-1 mice
[8] = Urinary and fecal excretion after i.v. injection; assay type: in vivo, mice; details: i.v. injection 20 mg/kg, first 48 h, parent compound
How it was run: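 Female nude mice dosed i.v. (20 mg/kg, solution formulation) were housed in metabolic cages, and urine and feces were collected for up to 48 h. Containers and cages were rinsed twice with 0.9% saline. Urine and each wash were extracted directly, analysed separately and summed. Feces were homogenized in PBS (5 ml/g), extracted with acetonitrile and measured by HPLC. Results were expressed as % of dose.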

[9] = Urinary and fecal excretion, higher dose in CD-1 mice; assay type: in vivo; details: 40 mg/kg i.v.
[10] = Preliminary pharmacokinetics; assay type: in vivo, female Sprague-Dawley rats; details: rats, oral 2.5 vs 5 mg/kg; exception intestine
How it was run: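 Female Sprague-Dawley rats received oral doses of 2.5 or 5 mg/kg in (PEG400/EtOH/Tween 80 = 6:3:1)/D5W = 1:2, either as a single dose or once daily for 5 days. Plasma was sampled at 1, 6 and 12 h. Lungs, liver, kidneys, small intestine and small-intestine contents were collected at 12 h on days 1 and 5. Tissues were homogenized in PBS, extracted with acetonitrile and analysed by HPLC.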

[11] = tested on: NCI60; details: read-out: average GI50; NCI60 screening, cytotoxic activity; cited from earlier work
[12] = tested on: six different cell lines; details: cited from earlier work
[13] = tested on: xenograft models of glioma (SF295), lung (H522), breast (MDA-MB-435), ovarian (OVCAR-3) cancers; details: SF295, H522, MDA-MB-435, OVCAR-3 xenografts; cited from earlier work
[14] = tested on: MDA-MB-435 breast cancer xenograft; details: oral doses 70-280 mg/kg and i.v. dose 10 mg/kg; cited from earlier work
[15] = in vitro assays and xenograft studies; cited from earlier work
[16] = nude mice, 0.05% Tween 80/Saline, i.p., 15 mg/kg, plasma
[17] = nude mice, 0.05% Tween 80/Saline, p.o., 100 mg/kg, plasma
[18] = nude mice, PEG400/EtOH/Tween 80/D5W, i.p., 50 mg/kg, plasma
[19] = nude mice, PEG400/EtOH/Tween 80/D5W, i.v., 20 mg/kg, plasma
[20] = nude mice, PEG400/EtOH/Tween 80/D5W, p.o., 100 mg/kg, plasma
[21] = CD-1 mice, PEG400/EtOH/Tween 80/D5W, i.v., 2.5 mg/kg, plasma
[22] = CD-1 mice, PEG400/EtOH/Tween 80/D5W, p.o., 2.5 mg/kg, plasma
[23] = CD-1 mice, PEG400/EtOH/Tween 80/D5W, p.o., 5 mg/kg, plasma

## COc1cc2cc(C(=O)Nc3cc(N)c4ccccc4c3CCCl)[nH]c2c(OC)c1OC [ML-970]
[1]; 24-h storage (summary)
  compound remaining intact: approximately 90%
[1]; 24 h, 1 μM
  compound remaining intact: 88.6%
[1]; 24 h, 10 μM
  compound remaining intact: 92.4%
[1]; 37°C, 8-h incubation, both 1 and 10 μM (summary)
  compound remaining: approximately 70%
[1]; 37°C, 8 h, 1 μM
  compound remaining: 70.9%
[1]; 37°C, 8 h, 10 μM
  compound remaining: 70.2%
[1]; −80°C, 4 weeks, 1 μM
  compound remaining: 87.5%
[1]; −80°C, 4 weeks, 10 μM
  compound remaining: 89.8%
[1]; −80°C, a week of storage
  degradation on storage: no significant degradation
[2]; 0.1 μM
  binding to plasma proteins: 87.57%
[2]; 1.0 μM
  binding to plasma proteins: 89.31%
[2]; 10.0 μM
  binding to plasma proteins: 90.89%
[3]
  loss of parent compound with S9 enzymes: no significant loss of the parent compound
[4]
  loss of parent compound with S9 enzymes: no significant loss of the parent compound
[5]
  loss of parent compound with S9 enzymes: no significant loss of the parent compound
[6]; doses from 10 to 100 mg/kg, soluble and suspension formulations
  toxicity observed in pharmacokinetic studies: did not observe any toxicity
[6]; [16]
  AUC0~∞: 5350 ng·h/mL
  CL or CL/F: 2.67 mL/g/h
  Cmax: 1160 ng/mL
  MRT: 6.21 h
  T1/2: 6.14 h
  Tmax: 1 h
[6]; [17]
  AUC0~∞: 11520 ng·h/mL
  CL or CL/F: 8.07 mL/g/h
  Cmax: 1520 ng/mL
  MRT: 8.1 h
  T1/2: 6.73 h
  Tmax: 1 h
[6]; nude mice, 8 h after i.v. 20 mg/kg
  intact compound in plasma: still detectable
[6]; nude mice, 24 h after i.p. 50 mg/kg
  intact compound in plasma: could still be detected
[6]; nude mice, 24 h after p.o. 100 mg/kg
  intact compound in plasma: could still be detected
[6]; [18]
  AUC0~∞: 42110 ng·h/mL
  CL or CL/F: 1.19 mL/g/h
  Cmax: 20390 ng/mL
  MRT: 2.5 h
  T1/2: 4.58 h
  Tmax: 0.17 h
[6]; [19]
  AUC0~∞: 14890 ng·h/mL
  CL or CL/F: 1.35 mL/g/h
  Cmax: 22350 ng/mL
  MRT: 0.87 h
  T1/2: 0.78 h
  Tmax: 0 h
  Vss: 1.18 mL/g
[6]; nude mice, PEG400/EtOH/Tween 80/D5W, p.o., 100 mg/kg
  F^oral: 0.53
[6]; [20]
  AUC0~∞: 39630 ng·h/mL
  CL or CL/F: 2.52 mL/g/h
  Cmax: 18930 ng/mL
  MRT: 2.82 h
  T1/2: 4.26 h
  Tmax: 0.5 h
[6]; nude mice, i.p. 50 mg/kg
  time to highest plasma concentration: 10 min
[6]; nude mice, oral gavage 100 mg/kg
  time to highest plasma concentration: 30 min
[7]; [21]
  AUC0~∞: 1960 ng·h/mL
  CL or CL/F: 1.27 mL/g/h
  Cmax: 4340 ng/mL
  MRT: 2.76 h
  T1/2: 0.31 h
  Tmax: 0 h
  Vss: 3.52 mL/g
[7]; CD-1 mice, PEG400/EtOH/Tween 80/D5W, p.o., 2.5 mg/kg
  F^oral: 0.43
[7]; [22]
  AUC0~∞: 850 ng·h/mL
  CL or CL/F: 2.61 mL/g/h
  Cmax: 550 ng/mL
  MRT: 8.28 h
  T1/2: 10.73 h
  Tmax: 0.08 h
[7]; CD-1 mice, PEG400/EtOH/Tween 80/D5W, p.o., 5 mg/kg
  F^oral: 0.44
[7]; [23]
  AUC0~∞: 1730 ng·h/mL
  CL or CL/F: 3.22 mL/g/h
  Cmax: 990 ng/mL
  MRT: 1.8 h
  T1/2: 2.97 h
  Tmax: 0.5 h
[7]; mice, i.v. 2.5 mg/kg and p.o. 2.5 mg/kg, levels stayed relatively high for at least 24 h
  tissue distribution: high levels of ML-970 in the liver, gallbladder, and small intestine
[8]
  compound excreted in feces: 1.14%
  compound excreted in urine: less than 0.5%
[9]; 48 h after treatment
  compound excreted in urine: about 1%
[9]; first 8 h
  parental compound excreted in feces: less than 0.1%
[10]
  tissue concentrations between two doses: no significant difference
[11]
  GI50: 34 nM
[12]
  cell lines killed in hollow fiber assay: efficiently killing six different cell lines
  hollow fiber assay total score: 54 points
[13]
  antitumor effects in xenograft models: significant antitumor effects in all of the models
[14]
  tumor growth: inhibited tumor growth
  weight loss (index for host toxicity): no weight loss
[15]
  liver and bone marrow toxicity compared with other CC-1065 analogs: decreased liver and bone marrow toxicity
